The text below walks through data of ChEMBL document CHEMBL1138520, “Molecular and conformational determinants of pituitary adenylate cyclase-activating polypeptide (PACAP) for activation of the PAC1 receptor” (J Med Chem, 2009).

In assay [1] the target is T1, Pituitary adenylate cyclase-activating polypeptide type I receptor (Homo sapiens, UniProt P41586). The assay is described as follows: Agonist activity at human recombinant PAC1 receptor expressed in CHO cells assessed as PACAP38-induced calcium mobilization by FLIPR assay relative to PACAP38. The format is functional, cell-based. In outline:
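CHO cells stably expressing recombinant human PAC1, plated 24 h before assay, loaded with fluo-4 AM for 60 min at 37 °C in the dark, then rinsed into HBSS for 15 min at 37 °C. Peptide was added 18 s into a 150 s read (ex 480/em 525 nm), at final concentrations of 1 × 10-12 to 1 × 10^-5 M. Response was normalised to 1 × 10^-5 M PACAP38 on each plate. EC50 and efficacy came from nonlinear regression; 4-10 independent assays in duplicate.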
(A change in cytosolic calcium serves as a functional read-out for many receptors and channels.)
Target sequence in this assay (P41586 21-468 limits assumed): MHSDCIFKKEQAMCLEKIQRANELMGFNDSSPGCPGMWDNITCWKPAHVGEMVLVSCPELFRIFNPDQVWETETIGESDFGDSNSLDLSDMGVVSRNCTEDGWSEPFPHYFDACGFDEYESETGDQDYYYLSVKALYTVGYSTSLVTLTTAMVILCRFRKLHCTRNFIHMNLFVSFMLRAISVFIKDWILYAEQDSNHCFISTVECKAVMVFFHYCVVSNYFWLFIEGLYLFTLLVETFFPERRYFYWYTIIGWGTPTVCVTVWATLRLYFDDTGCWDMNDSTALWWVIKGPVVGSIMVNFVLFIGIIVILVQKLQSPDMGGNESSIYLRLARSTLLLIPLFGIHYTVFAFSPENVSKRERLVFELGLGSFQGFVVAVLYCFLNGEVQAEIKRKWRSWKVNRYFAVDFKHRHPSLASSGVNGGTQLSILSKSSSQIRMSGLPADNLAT

Assay [2] concerns the target T1, Pituitary adenylate cyclase-activating polypeptide type I receptor. The experiment in a line: Displacement of [125I]Ac-PACAP27 from human recombinant PAC1 receptor expressed in CHO cells by gamma- counter. The format is cell-based. (In general: Displacement assays read how much labelled ligand stays bound in the presence of the test substance.)
Target sequence in this assay (P41586 whole entry): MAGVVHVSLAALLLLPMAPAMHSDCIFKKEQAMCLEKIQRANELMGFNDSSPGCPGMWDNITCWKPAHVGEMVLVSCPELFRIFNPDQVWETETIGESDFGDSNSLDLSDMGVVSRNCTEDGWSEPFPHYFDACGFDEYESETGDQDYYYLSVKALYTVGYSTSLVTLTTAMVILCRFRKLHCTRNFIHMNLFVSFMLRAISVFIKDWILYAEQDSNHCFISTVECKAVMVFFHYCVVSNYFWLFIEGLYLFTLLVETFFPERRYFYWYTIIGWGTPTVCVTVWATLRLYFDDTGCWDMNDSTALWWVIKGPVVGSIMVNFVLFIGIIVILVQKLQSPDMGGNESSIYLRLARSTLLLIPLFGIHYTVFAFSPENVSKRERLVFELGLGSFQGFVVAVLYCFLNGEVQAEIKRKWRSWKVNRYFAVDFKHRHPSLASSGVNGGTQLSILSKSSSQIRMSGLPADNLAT

Where a SMILES comes first, the peptide text is derived from it.

As for `CC[C@H](C)[C@H](NC(=O)CNC(=O)[C@H](CC(=O)O)NC(=O)[C@H](CO)NC(=O)[C@H](Cc1cnc[nH]1)NC(C)=O)C(=O)N[C@@H](Cc1ccccc1)C(=O)N[C@H](C(=O)N[C@@H](CC(=O)O)C(=O)N[C@@H](CO)C(=O)N[C@@H](Cc1ccc(O)cc1)C(=O)N[C@@H](CO)C(=O)N[C@@H](CCCNC(=N)N)C(=O)N[C@@H](Cc1ccc(O)cc1)C(=O)N[C@@H](CCCNC(=N)N)C(=O)N[C@@H](CCCCN)C(=O)N[C@@H](CCC(N)=O)C(=O)N[C@@H](CCSC)C(=O)N[C@@H](C)C(=O)N[C@H](C(=O)N[C@@H](CCCCN)C(=O)N[C@@H](CCCCN)C(=O)N[C@@H](Cc1ccc(O)cc1)C(=O)N[C@@H](CC(C)C)C(=O)N[C@@H](C)C(=O)N[C@@H](C)C(=O)N[C@H](C(=O)N[C@@H](CC(C)C)C(=O)NCC(=O)N[C@@H](CCCCN)C(=O)N[C@@H](CCCNC(=N)N)C(=O)N[C@@H](Cc1ccc(O)cc1)C(=O)N[C@@H](CCCCN)C(=O)N[C@@H](CCC(N)=O)C(=O)N[C@@H](CCCNC(=N)N)C(=O)N[C@H](C(=O)N[C@@H](CCCCN)C(=O)N[C@@H](CC(N)=O)C(=O)N[C@@H](CCCCN)C(N)=O)C(C)C)C(C)C)C(C)C)[C@@H](C)O`, in assay [1], the Emax amounted to 91.1%. The same measure, in the same setting: the result for `CC[C@H](C)[C@H](NC(=O)CNC(=O)[C@H](CC(=O)O)NC(=O)[C@H](CO)NC(=O)[C@H](C)N)C(=O)N[C@@H](Cc1ccccc1)C(=O)N[C@H](C(=O)N[C@@H](CC(=O)O)C(=O)N[C@@H](CO)C(=O)N[C@@H](Cc1ccc(O)cc1)C(=O)N[C@@H](CO)C(=O)N[C@@H](CCCNC(=N)N)C(=O)N[C@@H](Cc1ccc(O)cc1)C(=O)N[C@@H](CCCNC(=N)N)C(=O)N[C@@H](CCCCN)C(=O)N[C@@H](CCC(N)=O)C(=O)N[C@@H](CCSC)C(=O)N[C@@H](C)C(=O)N[C@H](C(=O)N[C@@H](CCCCN)C(=O)N[C@@H](CCCCN)C(=O)N[C@@H](Cc1ccc(O)cc1)C(=O)N[C@@H](CC(C)C)C(=O)N[C@@H](C)C(=O)N[C@@H](C)C(=O)N[C@H](C(=O)N[C@@H](CC(C)C)C(=O)NCC(=O)N[C@@H](CCCCN)C(=O)N[C@@H](CCCNC(=N)N)C(=O)N[C@@H](Cc1ccc(O)cc1)C(=O)N[C@@H](CCCCN)C(=O)N[C@@H](CCC(N)=O)C(=O)N[C@@H](CCCNC(=N)N)C(=O)N[C@H](C(=O)N[C@@H](CCCCN)C(=O)N[C@@H](CC(N)=O)C(=O)N[C@@H](CCCCN)C(N)=O)C(C)C)C(C)C)C(C)C)[C@@H](C)O` (H-ASDGIFTDSYSRYRKQMAVKKYLAAVLGKRYKQRVKNK-NH2) reads 82.6%; that for `CC[C@H](C)[C@H](NC(=O)CNC(=O)[C@H](CC(=O)O)NC(=O)[C@H](CO)NC(=O)[C@@H](N)Cc1cncn1C)C(=O)N[C@@H](Cc1ccccc1)C(=O)N[C@H](C(=O)N[C@@H](CC(=O)O)C(=O)N[C@@H](CO)C(=O)N[C@@H](Cc1ccc(O)cc1)C(=O)N[C@@H](CO)C(=O)N[C@@H](CCCNC(=N)N)C(=O)N[C@@H](Cc1ccc(O)cc1)C(=O)N[C@@H](CCCNC(=N)N)C(=O)N[C@@H](CCCCN)C(=O)N[C@@H](CCC(N)=O)C(=O)N[C@@H](CCSC)C(=O)N[C@@H](C)C(=O)N[C@H](C(=O)N[C@@H](CCCCN)C(=O)N[C@@H](CCCCN)C(=O)N[C@@H](Cc1ccc(O)cc1)C(=O)N[C@@H](CC(C)C)C(=O)N[C@@H](C)C(=O)N[C@@H](C)C(=O)N[C@H](C(=O)N[C@@H](CC(C)C)C(=O)NCC(=O)N[C@@H](CCCCN)C(=O)N[C@@H](CCCNC(=N)N)C(=O)N[C@@H](Cc1ccc(O)cc1)C(=O)N[C@@H](CCCCN)C(=O)N[C@@H](CCC(N)=O)C(=O)N[C@@H](CCCNC(=N)N)C(=O)N[C@H](C(=O)N[C@@H](CCCCN)C(=O)N[C@@H](CC(N)=O)C(=O)N[C@@H](CCCCN)C(N)=O)C(C)C)C(C)C)C(C)C)[C@@H](C)O`, 87.6%. As for `CC[C@@H](C)[C@@H](NC(=O)CNC(=O)[C@H](CC(=O)O)NC(=O)[C@H](CO)NC(=O)[C@@H](N)Cc1cnc[nH]1)C(=O)N[C@@H](Cc1ccccc1)C(=O)N[C@H](C(=O)N[C@@H](CC(=O)O)C(=O)N[C@@H](CO)C(=O)N[C@@H](Cc1ccc(O)cc1)C(=O)N[C@@H](CO)C(=O)N[C@@H](CCCNC(=N)N)C(=O)N[C@@H](Cc1ccc(O)cc1)C(=O)N[C@@H](CCCNC(=N)N)C(=O)N[C@@H](CCCCN)C(=O)N[C@@H](CCC(N)=O)C(=O)N[C@@H](CCSC)C(=O)N[C@@H](C)C(=O)N[C@H](C(=O)N[C@@H](CCCCN)C(=O)N[C@@H](CCCCN)C(=O)N[C@@H](Cc1ccc(O)cc1)C(=O)N[C@@H](CC(C)C)C(=O)N[C@@H](C)C(=O)N[C@@H](C)C(=O)N[C@H](C(=O)N[C@@H](CC(C)C)C(=O)NCC(=O)N[C@@H](CCCCN)C(=O)N[C@@H](CCCNC(=N)N)C(=O)N[C@@H](Cc1ccc(O)cc1)C(=O)N[C@@H](CCCCN)C(=O)N[C@@H](CCC(N)=O)C(=O)N[C@@H](CCCNC(=N)N)C(=O)N[C@H](C(=O)N[C@@H](CCCCN)C(=O)N[C@@H](CC(N)=O)C(=O)N[C@@H](CCCCN)C(N)=O)C(C)C)C(C)C)C(C)C)[C@@H](C)O`, the IC50 in assay [2] was 0.122 µM. `CC[C@H](C)[C@H](NC(=O)CNC(=O)[C@H](CC(=O)O)NC(=O)[C@H](CO)NC(=O)[C@@H](N)Cc1cnc[nH]1)C(=O)N[C@@H](Cc1ccccc1)C(=O)N[C@@H](C(=O)N[C@@H](CC(=O)O)C(=O)N[C@@H](CO)C(=O)N[C@@H](Cc1ccc(O)cc1)C(=O)N[C@@H](CO)C(=O)N[C@@H](CCCNC(=N)N)C(=O)N[C@@H](Cc1ccc(O)cc1)C(=O)N[C@@H](CCCNC(=N)N)C(=O)N[C@@H](CCCCN)C(=O)N[C@@H](CCC(N)=O)C(=O)N[C@@H](CCSC)C(=O)N[C@@H](C)C(=O)N[C@H](C(=O)N[C@@H](CCCCN)C(=O)N[C@@H](CCCCN)C(=O)N[C@@H](Cc1ccc(O)cc1)C(=O)N[C@@H](CC(C)C)C(=O)N[C@@H](C)C(=O)N[C@@H](C)C(=O)N[C@H](C(=O)N[C@@H](CC(C)C)C(=O)NCC(=O)N[C@@H](CCCCN)C(=O)N[C@@H](CCCNC(=N)N)C(=O)N[C@@H](Cc1ccc(O)cc1)C(=O)N[C@@H](CCCCN)C(=O)N[C@@H](CCC(N)=O)C(=O)N[C@@H](CCCNC(=N)N)C(=O)N[C@H](C(=O)N[C@@H](CCCCN)C(=O)N[C@@H](CC(N)=O)C(=O)N[C@@H](CCCCN)C(N)=O)C(C)C)C(C)C)C(C)C)[C@@H](C)O`: in assay [1], the Emax was 63.3%. The same measure, in the same setting: under `CC[C@H](C)[C@@H](NC(=O)CNC(=O)[C@H](CC(=O)O)NC(=O)[C@H](CO)NC(=O)[C@@H](N)Cc1cnc[nH]1)C(=O)N[C@@H](Cc1ccccc1)C(=O)N[C@H](C(=O)N[C@@H](CC(=O)O)C(=O)N[C@@H](CO)C(=O)N[C@@H](Cc1ccc(O)cc1)C(=O)N[C@@H](CO)C(=O)N[C@@H](CCCNC(=N)N)C(=O)N[C@@H](Cc1ccc(O)cc1)C(=O)N[C@@H](CCCNC(=N)N)C(=O)N[C@@H](CCCCN)C(=O)N[C@@H](CCC(N)=O)C(=O)N[C@@H](CCSC)C(=O)N[C@@H](C)C(=O)N[C@H](C(=O)N[C@@H](CCCCN)C(=O)N[C@@H](CCCCN)C(=O)N[C@@H](Cc1ccc(O)cc1)C(=O)N[C@@H](CC(C)C)C(=O)N[C@@H](C)C(=O)N[C@@H](C)C(=O)N[C@H](C(=O)N[C@@H](CC(C)C)C(=O)NCC(=O)N[C@@H](CCCCN)C(=O)N[C@@H](CCCNC(=N)N)C(=O)N[C@@H](Cc1ccc(O)cc1)C(=O)N[C@@H](CCCCN)C(=O)N[C@@H](CCC(N)=O)C(=O)N[C@@H](CCCNC(=N)N)C(=O)N[C@H](C(=O)N[C@@H](CCCCN)C(=O)N[C@@H](CC(N)=O)C(=O)N[C@@H](CCCCN)C(N)=O)C(C)C)C(C)C)C(C)C)[C@@H](C)O` stands 76.2%.

By Emax is commonly meant the size of the effect at its maximum, as opposed to the concentration needed. For orientation: IC50 means the concentration at which inhibition is half-maximal.
